Data as given in ChEMBL document CHEMBL1131103, “Synthesis and biological evaluation of 2-acyl analogues of paclitaxel (Taxol)” (J Med Chem, 1998).

How the values were obtained:
[1] = test system: Panel ovarian (Carcinoma cell lines); assay: Cytotoxic activity was measured against human Ovarian carcinoma cell lines; format: functional, cell-based
Outline: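 Ovarian carcinoma line 1A9, a subclone of A2780, grown as monolayers in 96-well plates for 96 h at 37 °C, 5% CO₂. Cell protein quantitated (Skehan method). IC₅₀ = concentration inhibiting the increase in cell protein by 50%.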

[2] = organism: Bos taurus; assay: Polymerizing activity of tubulin in glutamate against bovine brain tubulin homogenate was measured at 0.8M concentrations; format: functional
Outline: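 Bovine brain tubulin, purified to electrophoretic homogeneity, in 0.8 M monosodium glutamate (from 2 M stock, pH 6.6), room temperature, no GTP. Polymer removed by centrifugation. IC₅₀ = concentration reducing supernatant protein by 50% relative to drug-free control. Maximum 40 µM. At least three independent experiments, or at least two for IC₅₀ over 40 µM.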

[3] = organism: Bos taurus; assay: Polymerizing activity of tubulin in glutamate against bovine brain tubulin homogenate was measured at 0.4 M concentrations; format: functional
Outline: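 Purified, electrophoretically homogeneous bovine brain tubulin assembled at room temperature without GTP or Mg²⁺ in 0.4 M monosodium glutamate (from 2 M stock, pH 6.6). Polymer pelleted by centrifugation. IC₅₀ = drug concentration lowering supernatant protein by 50% versus no-drug control. Up to 40 µM. At least three independent experiments, or at least two where IC₅₀ exceeded 40 µM.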

[4] = test system: Panel colon (Carcinoma cell lines); assay: Cytotoxic activity was measured against human colon carcinoma cell lines; format: functional, cell-based
Outline: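 HCT116 colon carcinoma monolayers in 96-well plates, 48 h at 37 °C under 5% CO₂. Cell protein measured. IC₅₀ = concentration giving 50% inhibition of the increase in cell protein.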

[5] = organism: Bos taurus; assay: Polymerizing activity of microtubule protein against the twice cycled microtubule protein; format: functional
Outline: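 Twice-cycled microtubule protein, stored in liquid nitrogen, at 1.0 mg/mL final in 0.1 M MES, 1 mM EGTA, 0.5 mM MgCl₂, pH 6.6, 37 °C, no GTP. Compound at 2.5, 5.0 and 10 µM. Absorbance read every 10 s and initial linear slopes taken. EC0.01 = interpolated concentration giving an initial slope of 0.01 A unit/min.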

[6] = test system: Burkitts lymphoma cell; assay: Cytotoxic activity against was measured human Burkitt lymphoma cell lines.; format: functional, cell-based
Outline: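 CA46 Burkitt lymphoma cells in 5.0-mL suspension culture, counted after 24 h at 37 °C under 5% CO₂. IC₅₀ = drug concentration halving the increase in cell number. Highest concentration 100 nM. At least two independent experiments.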

[7] = test system: ptx-10/22; assay: Relative resistance was measured against human paclitaxel-resistant cell lines; format: functional, cell-based; conditions: 1A9(PTX22)

| Structure (SMILES) | IC50 [1] | IC50 [2] | IC50 [3] | IC50 [4] | EC0.01 (relative to paclitaxel) [5] | IC50 [6] | relative resistance [7] |
| --- | --- | --- | --- | --- | --- | --- | --- |
| CC(=O)O[C@H]1C(=O)[C@@]2(C)[C@H]([C@H](OC(=O)c3cc(F)c(F)cc3F)[C@]3(O)C[C@H](OC(=O)[C@H](O)[C@@H](NC(=O)c4ccccc4)c4ccccc4)C(C)=C1C3(C)C)[C@]1(OC(C)=O)CO[C@@H]1C[C@@H]2O | 3.1 relative to paclitaxel | 3.1 relative to paclitaxel | > 1.7 relative to paclitaxel | 1.9 relative to paclitaxel | 1.5 | 1 relative to paclitaxel | 0.48 |
| COc1cccc(C(=O)O[C@H]2[C@@H]3[C@]4(OC(C)=O)CO[C@@H]4C[C@H](O)[C@@]3(C)C(=O)[C@H](OC(C)=O)C3=C(C)[C@@H](OC(=O)[C@H](O)[C@@H](NC(=O)c4ccccc4)c4ccccc4)C[C@]2(O)C3(C)C)c1OC | > 48 relative to paclitaxel | > 8.9 relative to paclitaxel | > 1.7 relative to paclitaxel | 59 relative to paclitaxel | > 270 | > 3.3 relative to paclitaxel | – |
| CC(=O)O[C@H]1C(=O)[C@@]2(C)[C@H]([C@H](OC(=O)c3cccc(Br)c3)[C@]3(O)C[C@H](OC(=O)[C@H](O)[C@@H](NC(=O)c4ccccc4)c4ccccc4)C(C)=C1C3(C)C)[C@]1(OC(C)=O)CO[C@@H]1C[C@@H]2O | 0.32 relative to paclitaxel | – | 0.24 relative to paclitaxel | 0.32 relative to paclitaxel | 0.8 | – | 0.42 |
| CC(=O)O[C@H]1C(=O)[C@@]2(C)[C@H]([C@H](OC(=O)c3cc([N+](=O)[O-])cc([N+](=O)[O-])c3)[C@]3(O)C[C@H](OC(=O)[C@H](O)[C@@H](NC(=O)c4ccccc4)c4ccccc4)C(C)=C1C3(C)C)[C@]1(OC(C)=O)CO[C@@H]1C[C@@H]2O | 20 relative to paclitaxel | > 8.9 relative to paclitaxel | > 1.7 relative to paclitaxel | 3.1 relative to paclitaxel | 4.2 | 2.3 relative to paclitaxel | – |
| CC(=O)O[C@H]1C(=O)[C@@]2(C)[C@H]([C@H](OC(=O)c3cccc(C#N)c3)[C@]3(O)C[C@H](OC(=O)[C@H](O)[C@@H](NC(=O)c4ccccc4)c4ccccc4)C(C)=C1C3(C)C)[C@]1(OC(C)=O)CO[C@@H]1C[C@@H]2O | 0.32 relative to paclitaxel | – | 0.63 relative to paclitaxel | 1.1 relative to paclitaxel | 1 | – | 1.3 |
| CC(=O)O[C@H]1C(=O)[C@@]2(C)[C@H]([C@H](OC(=O)c3cc(Cl)cc(Cl)c3)[C@]3(O)C[C@H](OC(=O)[C@H](O)[C@@H](NC(=O)c4ccccc4)c4ccccc4)C(C)=C1C3(C)C)[C@]1(OC(C)=O)CO[C@@H]1C[C@@H]2O | 0.38 relative to paclitaxel | – | 0.91 relative to paclitaxel | 0.51 relative to paclitaxel | 0.44 | 0.67 relative to paclitaxel | 0.48 |
| CC(=O)O[C@H]1C(=O)[C@@]2(C)[C@H]([C@H](OC(=O)c3cccc(C(F)(F)F)c3)[C@]3(O)C[C@H](OC(=O)[C@H](O)[C@@H](NC(=O)c4ccccc4)c4ccccc4)C(C)=C1C3(C)C)[C@]1(OC(C)=O)CO[C@@H]1C[C@@H]2O | 1.4 relative to paclitaxel | 6.7 relative to paclitaxel | > 1.7 relative to paclitaxel | 3 relative to paclitaxel | 1.3 | 0.67 relative to paclitaxel | – |
| CC(=O)O[C@H]1C(=O)[C@@]2(C)[C@H]([C@H](OC(=O)c3cccc(F)c3F)[C@]3(O)C[C@H](OC(=O)[C@H](O)[C@@H](NC(=O)c4ccccc4)c4ccccc4)C(C)=C1C3(C)C)[C@]1(OC(C)=O)CO[C@@H]1C[C@@H]2O | 14 relative to paclitaxel | > 8.9 relative to paclitaxel | > 1.7 relative to paclitaxel | 0.55 relative to paclitaxel | 0.8 | – | – |
| COc1ccc(OC)c(C(=O)O[C@H]2[C@@H]3[C@]4(OC(C)=O)CO[C@@H]4C[C@H](O)[C@@]3(C)C(=O)[C@H](OC(C)=O)C3=C(C)[C@@H](OC(=O)[C@H](O)[C@@H](NC(=O)c4ccccc4)c4ccccc4)C[C@]2(O)C3(C)C)c1 | 0.12 relative to paclitaxel | – | 0.2 relative to paclitaxel | 0.14 relative to paclitaxel | 0.5 | 0.67 relative to paclitaxel | 0.76 |
| CC(=O)O[C@H]1C(=O)[C@@]2(C)[C@H]([C@H](OC(=O)c3ccccc3N=[N+]=[N-])[C@]3(O)C[C@H](OC(=O)[C@H](O)[C@@H](NC(=O)c4ccccc4)c4ccccc4)C(C)=C1C3(C)C)[C@]1(OC(C)=O)CO[C@@H]1C[C@@H]2O | 0.77 relative to paclitaxel | – | 0.38 relative to paclitaxel | 0.36 relative to paclitaxel | 0.7 | – | 0.67 |
| CC(=O)O[C@H]1C(=O)[C@@]2(C)[C@H]([C@H](OC(=O)c3ccc(O)cc3)[C@]3(O)C[C@H](OC(=O)[C@H](O)[C@@H](NC(=O)c4ccccc4)c4ccccc4)C(C)=C1C3(C)C)[C@]1(OC(C)=O)CO[C@@H]1C[C@@H]2O | 31 relative to paclitaxel | > 8.9 relative to paclitaxel | > 1.7 relative to paclitaxel | 52 relative to paclitaxel | 19 | 3 relative to paclitaxel | – |
| CC(=O)O[C@H]1C(=O)[C@@]2(C)[C@H]([C@H](OC(=O)c3cc(F)ccc3F)[C@]3(O)C[C@H](OC(=O)[C@H](O)[C@@H](NC(=O)c4ccccc4)c4ccccc4)C(C)=C1C3(C)C)[C@]1(OC(C)=O)CO[C@@H]1C[C@@H]2O | 0.67 relative to paclitaxel | – | 0.29 relative to paclitaxel | 0.44 relative to paclitaxel | 0.34 | 0.67 relative to paclitaxel | 0.57 |
| COc1cccc(C(=O)O[C@H]2[C@@H]3[C@]4(OC(C)=O)CO[C@@H]4C[C@H](O)[C@@]3(C)C(=O)[C@H](OC(C)=O)C3=C(C)[C@@H](OC(=O)[C@H](O)[C@@H](NC(=O)c4ccccc4)c4ccccc4)C[C@]2(O)C3(C)C)c1 | 0.095 relative to paclitaxel | – | 0.22 relative to paclitaxel | 0.35 relative to paclitaxel | 0.5 | 0.27 relative to paclitaxel | 0.71 |
| CC(=O)O[C@H]1C(=O)[C@@]2(C)[C@H]([C@H](OC(=O)c3ccc(Cl)c(Cl)c3)[C@]3(O)C[C@H](OC(=O)[C@H](O)[C@@H](NC(=O)c4ccccc4)c4ccccc4)C(C)=C1C3(C)C)[C@]1(OC(C)=O)CO[C@@H]1C[C@@H]2O | 1 relative to paclitaxel | – | 0.41 relative to paclitaxel | 0.77 relative to paclitaxel | 0.76 | – | 0.27 |
| CC(=O)O[C@H]1C(=O)[C@@]2(C)[C@H]([C@H](OC(=O)c3cc(F)cc(F)c3)[C@]3(O)C[C@H](OC(=O)[C@H](O)[C@@H](NC(=O)c4ccccc4)c4ccccc4)C(C)=C1C3(C)C)[C@]1(OC(C)=O)CO[C@@H]1C[C@@H]2O | 0.12 relative to paclitaxel | – | 0.29 relative to paclitaxel | 0.36 relative to paclitaxel | 0.6 | – | 1.1 |
| CC(=O)O[C@H]1C(=O)[C@@]2(C)[C@H]([C@H](OC(=O)c3cccc(Cl)c3)[C@]3(O)C[C@H](OC(=O)[C@H](O)[C@@H](NC(=O)c4ccccc4)c4ccccc4)C(C)=C1C3(C)C)[C@]1(OC(C)=O)CO[C@@H]1C[C@@H]2O | 0.05 relative to paclitaxel | – | 0.3 relative to paclitaxel | 1.7 relative to paclitaxel | 0.92 | 0.67 relative to paclitaxel | 2.9 |
| CC(=O)O[C@H]1C(=O)[C@@]2(C)[C@H]([C@H](OC(=O)c3ccc(Cl)cc3)[C@]3(O)C[C@H](OC(=O)[C@H](O)[C@@H](NC(=O)c4ccccc4)c4ccccc4)C(C)=C1C3(C)C)[C@]1(OC(C)=O)CO[C@@H]1C[C@@H]2O | 7.6 relative to paclitaxel | > 8.9 relative to paclitaxel | > 1.7 relative to paclitaxel | – | – | 1.3 relative to paclitaxel | – |
| CC(=O)O[C@H]1C(=O)[C@@]2(C)[C@H]([C@H](OC(=O)c3cccc(N=[N+]=[N-])c3)[C@]3(O)C[C@H](OC(=O)[C@H](O)[C@@H](NC(=O)c4ccccc4)c4ccccc4)C(C)=C1C3(C)C)[C@]1(OC(C)=O)CO[C@@H]1C[C@@H]2O | 0.18 relative to paclitaxel | – | 0.2 relative to paclitaxel | 1.4 relative to paclitaxel | 0.37 | 0.17 relative to paclitaxel | 0.27 |
| CSc1cccc(C(=O)O[C@H]2[C@@H]3[C@]4(OC(C)=O)CO[C@@H]4C[C@H](O)[C@@]3(C)C(=O)[C@H](OC(C)=O)C3=C(C)[C@@H](OC(=O)[C@H](O)[C@@H](NC(=O)c4ccccc4)c4ccccc4)C[C@]2(O)C3(C)C)c1 | 3.3 relative to paclitaxel | 2.7 relative to paclitaxel | > 1.7 relative to paclitaxel | – | – | 1 relative to paclitaxel | 0.52 |
| COc1cc(C(=O)O[C@H]2[C@@H]3[C@]4(OC(C)=O)CO[C@@H]4C[C@H](O)[C@@]3(C)C(=O)[C@H](OC(C)=O)C3=C(C)[C@@H](OC(=O)[C@H](O)[C@@H](NC(=O)c4ccccc4)c4ccccc4)C[C@]2(O)C3(C)C)cc(OC)c1OC | > 48 relative to paclitaxel | > 8.9 relative to paclitaxel | > 1.7 relative to paclitaxel | 110 relative to paclitaxel | 32 | > 3.3 relative to paclitaxel | – |
| CC(=O)O[C@H]1C(=O)[C@@]2(C)[C@H]([C@H](OC(=O)c3cccc(F)c3)[C@]3(O)C[C@H](OC(=O)[C@H](O)[C@@H](NC(=O)c4ccccc4)c4ccccc4)C(C)=C1C3(C)C)[C@]1(OC(C)=O)CO[C@@H]1C[C@@H]2O | 0.4 relative to paclitaxel | 2.6 relative to paclitaxel | 1.2 relative to paclitaxel | 0.45 relative to paclitaxel | 0.7 | – | 0.96 |
